Reference: ChEMBL document CHEMBL1125029, “Chemical and biochemical studies of 2-propynylpyrrolidine derivatives. Restricted-rotation analogues of N-methyl-N-(1-methyl-4-pyrrolidino-2-butynyl)acetamide (BM-5)” (J Med Chem, 1990)

Experiments:
[1] = target: Muscarinic receptor M1 and M2 (Rattus norvegicus) (UniProt P08482+P10980); assay: The agonist ratio as the ratio of Ki against [3H]QNB to that of [3H]-CD; format: functional
[2] = target: Muscarinic acetylcholine receptor; assay: Binding activity to the muscarinic acetylcholine receptor in rat cortex, assayed using [3H]CD as a radioligand.; format: tissue-based
How it was run: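 Male Wistar rat cerebral cortex homogenate in 10 mM Na/K phosphate pH 7.4, diluted 1:300 (wet wt/v), ~0.75 mg protein per 2.0 mL. 1 nM radioligand (55.5 Ci/mmol), prepared fresh in buffer. Competitor 10^-12 to 10^-3 M. Nonspecific binding with 10 μM atropine. Rapid filtration on PEI-treated filters, scintillation counting. Apparent Ki by one-site competitive nonlinear regression.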

[3] = target: Muscarinic acetylcholine receptor; assay: Binding activity to the muscarinic acetylcholine receptor in rat cortex, assayed using [3H]PZ as a radioligand.; format: tissue-based
How it was run: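 Rat (male Wistar, 200-250 g) cortex homogenized in ice-cold Na/K phosphate buffer pH 7.4, diluted 1:400, ~0.55 mg protein per 2.0 mL. 0.1 nM radioligand (84.1 Ci/mmol), made fresh just before use. Unlabeled competitor at final 10^-12 to 10^-3 M. 10 μM atropine for nonspecific. Filtered, counted by liquid scintillation. One-site competitive fit gives apparent Ki.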

[4] = target: Muscarinic acetylcholine receptor; assay: (§1) Binding activity against Muscarinic acetylcholine receptor in rat cortex, using [3H]QNB as a radioligand.; format: tissue-based
How it was run: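 Competitor at final 10^-12 to 10^-3 M. 10 μM atropine defines nonspecific binding. Filtration on PEI-soaked GF/B filters, scintillation counting. Apparent Ki from one-site competitive nonlinear fit.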

[5] = target: Muscarinic acetylcholine receptor; assay: Binding activity to muscarinic acetylcholine receptor in rat heart, assayed using [3H]QNB as a radioligand in the presence of Gpp(NH)p.
How it was run: (§2)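 Male Wistar rat heart ventricles flushed, minced, Polytron-homogenized in 10 mM Na/K phosphate pH 7.4, spun 48000 g 15 min 4 °C, resuspended, gauze-filtered, diluted 1:750, 0.15-0.2 mg protein/2.0 mL. 10 μM Gpp(NH)p added to homogenate for line 3. Competitor 10^-12 to 10^-3 M. 10 μM atropine nonspecific. Filtration, scintillation counting. Ki from one-site fit.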

[6] = target: Muscarinic acetylcholine receptor; assay: Binding activity to muscarinic acetylcholine receptor in rat heart, assayed using [3H]-QNB as a radioligand.; how it was run: as §2
[7] = target: T1, Muscarinic acetylcholine receptor M1 (Rattus norvegicus) (UniProt P08482); assay: Muscarinic 1 receptor agonistic activity as the selectivity ratio of Ki against [3H]-QNB to that of [3H]PZ; format: functional
T1 sequence (whole entry): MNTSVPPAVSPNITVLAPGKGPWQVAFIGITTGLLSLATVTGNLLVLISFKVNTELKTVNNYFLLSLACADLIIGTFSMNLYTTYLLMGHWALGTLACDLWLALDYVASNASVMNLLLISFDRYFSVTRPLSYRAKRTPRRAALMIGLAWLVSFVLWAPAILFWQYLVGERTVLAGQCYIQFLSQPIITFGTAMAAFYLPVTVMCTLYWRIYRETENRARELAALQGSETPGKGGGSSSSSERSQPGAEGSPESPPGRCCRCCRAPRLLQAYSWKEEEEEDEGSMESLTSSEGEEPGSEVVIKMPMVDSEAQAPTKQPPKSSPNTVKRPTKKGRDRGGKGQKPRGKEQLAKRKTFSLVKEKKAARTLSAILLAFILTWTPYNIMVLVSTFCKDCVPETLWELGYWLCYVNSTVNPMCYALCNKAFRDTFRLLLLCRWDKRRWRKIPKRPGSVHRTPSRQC

[8] = target: T1, Muscarinic acetylcholine receptor M1 (Rattus norvegicus); assay: Muscarinic 1 receptor agonistic activity as the selectivity ratio of Ki against [3H]-QNB+ Gpp(NH)p to that of [3H]PZ; format: functional
[9] = target: T2, Muscarinic acetylcholine receptor M2 (Rattus norvegicus) (UniProt P10980); assay: Muscarinic 2 receptor agonistic activity was determined as the selectivity ratio of Ki against [3H]QNB+ Gpp(NH)p to that of [3H]QNB; format: functional
T2 sequence (whole entry): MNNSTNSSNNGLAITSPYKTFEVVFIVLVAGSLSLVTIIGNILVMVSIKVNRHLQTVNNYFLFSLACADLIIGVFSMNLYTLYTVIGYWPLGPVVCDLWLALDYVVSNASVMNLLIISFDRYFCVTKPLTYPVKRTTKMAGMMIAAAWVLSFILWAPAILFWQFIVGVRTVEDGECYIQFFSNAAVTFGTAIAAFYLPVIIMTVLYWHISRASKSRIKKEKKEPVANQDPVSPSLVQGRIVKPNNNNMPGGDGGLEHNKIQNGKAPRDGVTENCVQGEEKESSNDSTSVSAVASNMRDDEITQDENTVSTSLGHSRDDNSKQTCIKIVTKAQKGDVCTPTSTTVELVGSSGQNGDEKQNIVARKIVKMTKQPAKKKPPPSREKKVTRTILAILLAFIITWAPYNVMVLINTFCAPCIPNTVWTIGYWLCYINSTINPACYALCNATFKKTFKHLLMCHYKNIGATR

[10] = target: Muscarinic acetylcholine receptor; assay: as §1; format: tissue-based; remark: listed apart in the source
How it was run: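 Radioligand 250 pM (30.0 Ci/mmol). Competitor at final 10^-12 to 10^-3 M. 10 μM atropine defines nonspecific binding. Filtration on PEI-soaked GF/B filters, scintillation counting. Apparent Ki from one-site competitive nonlinear fit.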

| Structure (SMILES) | Ratio [1] | Ki [2] [nM] | Ki [3] [nM] | Ki [4] [nM] | Ki [5] [nM] | Ki [6] [nM] | Ratio [7] | Ratio [8] | Ratio [9] | Ki [10] [nM] |
| --- | --- | --- | --- | --- | --- | --- | --- | --- | --- | --- |
| COC(=O)N1CCC[C@@H]1C#CCN1CCCC1 | 1.5 | 530 | 1590 | 810 | 5060 | 2940 | 1.8 | 3.2 | 1.7 | – |
| CC(=O)N1CCC[C@@H]1C#CCN(C)C | 8.4 | 1650 | 5250 | 13800 | 42400 | 11800 | 2.2 | 8.1 | 3.6 | – |
| COC(=O)N1CCC[C@H]1C#CCN1CCCC1 | 0.4 | 1440 | 1480 | 620 | 5750 | 4420 | 3 | 3.9 | 1.3 | – |
| CC(=O)N1CCC[C@@H]1C#CC[N+](C)(C)C | 20.3 | 110 | 1630 | 2230 | 5470 | 2070 | 1.3 | 3.4 | 2.6 | – |
| C(#C[C@H]1CCCN1)CN1CCCC1.Cl.Cl | 2.5 | 1280 | 6500 | 3220 | 19600 | 12900 | 2 | 3 | 1.5 | – |
| CS(=O)(=O)N1CCC[C@H]1C#CCN1CCCC1.Cl | 0.8 | 3920 | 6050 | 3020 | 15100 | 9190 | 1.5 | 2.5 | 1.6 | – |
| CC(C)(C)OC(=O)N1CCC[C@H]1C#CCN1CCCC1 | 3 | 330 | 70 | 980 | 900 | 130 | 1.9 | 13 | 6.9 | – |
| CC(C)(C)OC(=O)N1CCC[C@@H]1C#CCN1CCCC1 | 3 | 220 | 420 | 660 | 1960 | 1320 | 3.1 | 4.7 | 1.5 | – |
| O=C1CCCN1CC#CCN1CCCC1 [OXOTREMORINE] | 120 | 0.5 | 140 | 60 | 140 | 4 | 0.03 | 1 | 35 | – |
| CN(C)CC#C[C@H]1CCCN1C(=O)OC(C)(C)C | 12.8 | 250 | 5600 | 3200 | 19600 | 5160 | 0.9 | 3.5 | 3.8 | – |
| Cl.O=C(N1CCC[C@@H]1C#CCN1CCCC1)C(F)(F)F | 0.8 | 440 | 140 | 360 | 1070 | 1230 | 8.8 | 7.6 | 0.9 | – |
| CS(=O)(=O)N1CCC[C@@H]1C#CCN1CCCC1.Cl | 1 | 1980 | 4110 | 1920 | 13400 | 5910 | 1.4 | 3.3 | 2.3 | – |
| C(#C[C@@H]1CCCN1)CN1CCCC1.Cl.Cl | 0.5 | 5670 | 2220 | – | 2080 | 1550 | 0.7 | 0.9 | 1.3 | 2800 |
| CCOC(=O)N1CCC[C@@H]1C#CCN1CCCC1 | 2.3 | 510 | 190 | 1160 | 1040 | 940 | 4.9 | 5.5 | 1.1 | – |
| CC(=O)N1CCC[C@H]1C#CCN1CCCC1.Cl | 1.9 | 2550 | 2060 | – | 22600 | 15500 | 7.5 | 11 | 1.5 | 4960 |
| CC(=O)N1CCC[C@H]1C#CC[N+](C)(C)C | 5 | 4150 | 13900 | – | 47100 | 16400 | 1.2 | 3.4 | 2.9 | 20900 |
| CN(C)CC#C[C@H]1CCCN1.Cl.Cl | 0.5 | 37080 | 25200 | 18700 | 29300 | 28500 | 1.1 | 1.2 | 1 | – |
| CC(=O)N1CCC[C@@H]1C#CCN1CCCC1.Cl | 1 | 450 | 170 | 430 | 1630 | 610 | 3.6 | 9.6 | 2.7 | – |
| CN(C)CC#C[C@@H]1CCCN1C(=O)OC(C)(C)C | 3.5 | 3300 | 9040 | 11400 | 14100 | 13400 | 1.5 | 1.6 | 1.1 | – |
| CN(C)CC#C[C@@H]1CCCN1.Cl.Cl | 0.2 | 37350 | 13200 | – | 19100 | 20000 | 1.5 | 1.4 | 1 | 8500 |
| CCOC(=O)N1CCC[C@H]1C#CCN1CCCC1 | 0.5 | 610 | 100 | 310 | 1000 | 850 | 8.5 | 10 | 1.2 | – |
| Cl.O=C(N1CCC[C@H]1C#CCN1CCCC1)C(F)(F)F | 1.6 | 2220 | 3100 | 3450 | 8860 | 6400 | 2.1 | 2.9 | 1.4 | – |
| O=CN1CCC[C@@H]1C#CCN1CCCC1 | 0.7 | 3350 | 1180 | 2390 | 3120 | 3260 | 2.7 | 2.5 | 1 | – |
